# Assay outcomes: PubChem BioAssay, Broad Institute
# Hits are enriched below; roughly 2% of the tested compounds scored in any of these assays.
# SR-BI DiI inh: inhibitors of SR-BI mediated HDL lipid uptake, primary screen, ldlA[mSR-BI] cells, fluorescence, single point. Scavenger receptor class B member 1 (Mus musculus), Q61009. ldlA[mSR-BI] CHO cells, DiI-HDL uptake fluorescence, 3 h. inhibition, % at 12.5 µM. 320,000 tested, 0.96% active. AID 488896, 2010;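 active means mean replicate inhibition of at least 70% and a set share of replicates each scoring 70 or more; inconclusive means meets just one of the two criteria; inactive means fails both criteria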;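 further: 0% = median of neutral control wells and 100% = median of positive control wells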
# dFosB act-1: activators of delta FosB homodimer, primary screen, biochemical, fluorescence polarization, TAMRA-CDK5 oligo, single point | Protein FosB (Mus musculus), P13346 | purified delta FosB; percent of positive-control signal above neutral wells | activation, % at 25 µM | 340,000 tested, 0.99% active | AID 493131, 2011;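 active means mean activation above about 17%, with every replicate also reaching it, limit read from the data, passing the limit was not always enough; inconclusive means only one of the two conditions met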
# Target sequence (P13346 whole entry, looked up): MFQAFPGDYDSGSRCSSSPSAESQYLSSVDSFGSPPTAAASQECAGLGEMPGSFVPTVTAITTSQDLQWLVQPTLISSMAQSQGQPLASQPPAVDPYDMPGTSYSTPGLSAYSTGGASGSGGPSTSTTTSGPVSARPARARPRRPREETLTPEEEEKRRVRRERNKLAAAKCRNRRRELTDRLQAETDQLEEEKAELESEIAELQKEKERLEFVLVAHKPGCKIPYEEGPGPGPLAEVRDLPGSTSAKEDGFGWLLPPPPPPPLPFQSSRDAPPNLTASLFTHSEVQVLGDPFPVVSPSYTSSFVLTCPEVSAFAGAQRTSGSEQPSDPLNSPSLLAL
# SR-BI uptake up: activators of SR-BI mediated DiI-HDL uptake, primary screen, ldlA[mSR-BI] CHO cells, DiI fluorescence; 3 h; 100 = double the neutral-control signal; activation, % at 12.5 µM; 320,000 tested, 0.096% active; AID 504775, 2011;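 active means mean replicate activation of at least 60% and every replicate at or above 60%; inconclusive means mean or all-replicate condition met, but not both; inactive means mean below 60% and not all replicates reaching 60%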;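 further: 0% = median plate neutral-control signal and 100% = twice that signal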
#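 Material – SR-BI-overexpressing, LDLR-lacking CHO cells · Medium – BSA-supplemented, HEPES-buffered Ham's F12, pH 7.4 · Doses – single concentration · Times – compound with DiI-HDL co-incubation, 3 h at 37 °C · Measured by – bottom-read fluorescence, 550/595 nm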
# CDK5 p35 inh: inhibitors of human CDK5/p35 kinase, primary screen, biochemical, single concentration; AID 488839, 2010; inhibition, % at 10 µM; Cyclin-dependent kinase 5 (Homo sapiens) + Cyclin-dependent kinase 5 activator 1 (Homo …; Recombinant CDK5/p35, ADP-Glo luminescence, 60 min; 330,000 tested, 0.01% active;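 active means highest replicate inhibition of at least 50% and at least 75% of replicates reaching 50%; inconclusive means only one of the two criteria met; inactive means both criteria failed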;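 further: plate controls were DMSO neutral control for no effect and GW8510 at 10 µM for full effect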
# dFosB act-2: activators of mouse delta FosB DNA binding, confirmation, biochemical, fluorescence polarization, TAMRA-CDK5 oligo, cherry-picked samples | activation, % at 24.9 µM | AID 588690, 2011 | purified delta FosB; normalised: neutral wells 0, positive control 100 | shares compounds with dFosB act-1 | 2,400 tested, under 10 active;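 active means highest replicate activation at or above 34% and every replicate reaching that threshold; inconclusive means meets only one of the two criteria; inactive means meets neither criterion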;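 further: higher polarization means more probe DNA bound by delta FosB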
# * marks the source's active call; other numbers are inactive results; u = inconclusive; x = no result shown.
SMILES,SR-BI DiI inh,dFosB act-1,SR-BI uptake up,CDK5 p35 inh,dFosB act-2
O=C(Nc1nc2c(s1)CN(Cc1ccccc1)CC2)C1CCCC1,8,24*,-8,2,1
COCCCN(Cc1ccco1)C(=O)c1cc2c(s1)-c1ccc(Cl)cc1S(=O)(=O)C2,30,-13,-30,-4,x
Cc1ccc(NC(=O)Cn2nnc(C(=O)NCc3ccc4c(c3)OCO4)c2N)cc1,7,-4,-7,-1,x
Cc1occc1C(=O)NNC(=O)Nc1ccc(Cl)c(Cl)c1,29,-7,-29,1,x
O=C(/C=C/c1ccc(Cl)cc1Cl)c1nc2ccccc2[nH]1,4,40*,-4,2,6
O=C1c2cccc3cccc(c23)C(=O)N1c1ccc2ncccc2c1,21,36*,-21,0,-1
N#Cc1c(NC(=O)COC(=O)c2ccc(O)cc2O)sc2c1CCC2,-9,39*,9,-1,4
O=C(CCS(=O)(=O)c1ccc(Br)cc1)NCCC1=CCCCC1,-1,-5,1,-2,x
COc1ccc(-c2c(C#Cc3ccsc3)c3cc(-c4cccc5[nH]ccc45)ccc3n2C)cc1,21,0,-27,-3,x
CCOc1ccc(C(=O)N/N=C/c2cc([N+](=O)[O-])cs2)cc1,31,21*,-31,3,-7
O=C(N/N=C/c1ccc(Cl)c([N+](=O)[O-])c1)c1cc(-c2ccc3c4c(cccc24)CC3)n[nH]1,61,38*,-61,-2,7
N/C(=N\OC(=O)C1CCCCC1)c1ccc(Br)cc1,x,-9,x,2,x
CC(C=NNc1ccc([N+](=O)[O-])cn1)=Cc1ccccc1,2,-4,-2,0,x
CC(=O)c1sc(NC(=O)c2ccc(F)cc2)nc1-c1ccccc1,54,25*,-54,0,7
COCC(C)n1c(SCC(=O)NC(=O)NC2CCCC2)nc2ccccc2c1=O (stereo not drawn),-18,-7,18,1,x
Cc1ccc(Cl)cc1NC(=O)c1ccccc1OCC(=O)Nc1ccc(Cl)cc1,56,33*,-56,0,3
CO/N=C/C=C1/N(C)c2ccccc2C1(C)C,-3,2,3,-3,x
Cc1cc(C(=O)N/N=C\c2ccc(COc3ccc([N+](=O)[O-])cc3)o2)ccc1[N+](=O)[O-],76*,36*,-76,0,2
C/C(=N\NC1=NCCN1)c1ccc(N)c([N+](=O)[O-])c1,-19,4,19,1,x
CCN(CC)CCN(C(=O)c1ccc2ccccc2c1)c1nc2ccc(OC)cc2s1,12,26*,-12,0,4
Cc1ccccc1Cn1c(O)c(N=NC(=S)Nc2ccccc2F)c2ccccc21,46,-10,-46,0,x
CCOc1cccc(-c2c(C(=O)N/N=C/c3ccc(Br)cc3)nnn2-c2nonc2N)c1,29,29*,-29,0,4
CCOc1ccc(C2c3[nH]c4ccccc4c3C[C@H]3C(=O)N(C4CC4)CC(=O)N23)cc1OC (stereo partly drawn),14,-12,-14,0,x
Cc1sc2c(c1C)c(=O)n(-c1cccc(C(F)(F)F)c1)c(=O)n2CC(=O)NCc1ccco1,-24,57*,24,1,1
Cc1cccc(C(=O)OCC(=O)c2c(C)[nH]c3ccccc23)c1O,8,28*,-8,1,0
SMILES,SR-BI DiI inh,dFosB act-1,SR-BI uptake up,CDK5 p35 inh,dFosB act-2
CCCCCCCCCCOC(=O)Cn1c(COc2ccc(Cl)cc2)[n+](C)c2ccccc21,5,-118,-5,1,x
Cc1c(C(=O)OCC(=O)NC(C)c2ccccc2)oc2ccccc12 (stereo not drawn),-2,20*,2,2,7
O=C(OCCNc1ccc(C(F)(F)F)cc1[N+](=O)[O-])c1cc2ccccc2oc1=O,-12,5,12,0,x
COc1cc(OC)c2c(-c3ccccc3)cc(=O)oc2c1C(CCN1CCCC1)c1ccc2c(c1)OCO2 (stereo not drawn),-4,19*,4,0,2
COc1cc(/C=N/Nc2nc(C)cc(C)n2)ccc1OC(=O)c1ccco1,-5,-3,5,-4,x
CC(C)c1ccc(NC(=O)Cn2nnc(C(=O)NCc3ccc4c(c3)OCO4)c2N)cc1,4,31*,-4,-1,-3
C/C(=N\NC(=O)c1ccncc1)c1ccc(N2CCOCC2)cc1,-22,-2,22,-1,x
Cc1cc(C)c(NC(=O)Cn2nnc(C(=O)NCc3ccc4c(c3)OCO4)c2N)c(C)c1,-13,75*,13,0,0
C=CCN1C(=O)/C(=C2/Sc3ccc(OC)cc3N2C)SC1=NCc1ccccc1,14,2,-14,-4,x
Cc1cc(C(=O)N2CCCc3ccccc32)ccc1[N+](=O)[O-],64,-1,-64,0,x
Cc1ccc(C(=O)OCC(=O)Nc2ccc3c(c2)OCCO3)cc1C,-30,22*,30,-1,-14
Cc1ccc(S(=O)(=O)N2CCOCC2)cc1-c1n[nH]c(=S)n1-c1ccccc1,-23,4,23,0,x
COc1ccc(N(CC(=O)Nc2ccc3c(c2)OCCO3)S(=O)(=O)c2c(C)noc2C)cc1,1,37*,-1,-1,3
COc1ccc(-c2c(-c3cc(OC)cc(OC)c3)n(C)c3ccc(-c4ccc5c(c4)OCCO5)cc23)cc1,-2,4,5,0,x
C/C(=N\NC(=O)c1nnn(-c2nonc2N)c1C(C)C)c1ccncc1,3,-2,-3,-1,x
CC(C)Cc1nnc(NC(=O)CCC(=O)NCc2ccccc2Cl)s1,-9,19*,9,-3,8
O=c1c(Cc2ccccc2)c(O)ccn1Cc1ccc2c(c1)OCO2,-34,37*,34,1,6
C/C(=N/NC(=O)c1cccs1)c1ccc(NC(=O)COc2ccc(Cl)cc2)cc1,21,32*,-21,0,5
